Laboratory results published in ChEMBL document CHEMBL4422632, “Design of Novel Inhibitors of Human Thymidine Phosphorylase: Synthesis, Enzyme Inhibition, in Vitro Toxicity, and Impact on Human Glioblastoma Cancer” (J Med Chem, 2019).

Key:
[1] = Cytotoxicity against mouse RAW264.7 cells assessed as cell viability at 500 uM after 72 hrs by MTT assay relative to control; assay type: cell-based; details: read-out: Activity
In short: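 Cells kept in DMEM with 10% heat-inactivated FBS, 1% penicillin-streptomycin and 0.1% fungizone at 37 °C, 5% CO₂. U-87 MG seeded at 2 x 10^3 cells/well, RAW 264.7 at 5 x 10^2, adhered 24 h, then exposed 72 h. MTT: 1 mg/mL for 3 h, formazan in DMSO, A595. NRU: 25 μg/mL dye, 3 h, ethanol:acetic acid:water desorb. Untreated wells = 100%; three to five independent experiments in triplicate.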

[2] = Cytotoxicity against African green monkey Vero cells assessed as cell viability at 100 uM after 72 hrs by MTT assay relative to control; assay type: cell-based; details: chlorocebus sabaeus, read-out: Activity
In short: (§1)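 Cells grown in DMEM with 10% FBS at 37 °C, 5% CO₂; seeded 2 x 10³ cells/well, adhered 24 h, then exposed 72 h. MTT: 1 mg/mL for 3 h, formazan in DMSO, absorbance 595 nm. NRU: neutral red 25 µg/mL in serum-free medium for 3 h, desorbed in ethanol:acetic acid:water. Viability as % of untreated control; mean ± SEM of three to five independent experiments in triplicate.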

[3] = Elimination rate constant in CF1 mouse at 50 mg/kg, ip by non-compartmental analysis; assay type: ADME, organism-based; details: in vivo
[4] = Cytotoxicity against human HepG2 cells assessed as cell viability at 100 uM after 72 hrs by MTT assay relative to control; assay type: cell-based; details: read-out: Activity; in short: as §1

k el [3]: 0.000383 s⁻¹
SMILES: O=c1[nH]c(CNC(CO)CO)c(I)c(=O)[nH]1
viability at 72 h, 500 µM [1]: 91%
viability at 72 h, 100 µM [2]: 96%
viability at 72 h, 100 µM [4]: 100%
